Reference: ChEMBL document CHEMBL4052653, “Discovery of Novel and Potent Stearoyl Coenzyme A Desaturase 1 (SCD1) Inhibitors as Anticancer Agents” (Bioorg Med Chem, 2017)
Active and inactive are the calls of the source. No cut-off for these calls is given here.

Key:
Stearoyl-CoA desaturase [1] = target: T1, Stearoyl-CoA desaturase (Homo sapiens, UniProt O00767); assay: Displacement of (5-(6-(10H-spiro(1-benzofuran-3,30-pyrrolidin)-10-yl)pyridazin-3-yl)-1,2,4-oxadiazol-3-yl)[3H2]methanol from SCD1 in human liver microsomes after 120 mins TopCount liquid scintillation counting method
T1 sequence (O00767 whole entry): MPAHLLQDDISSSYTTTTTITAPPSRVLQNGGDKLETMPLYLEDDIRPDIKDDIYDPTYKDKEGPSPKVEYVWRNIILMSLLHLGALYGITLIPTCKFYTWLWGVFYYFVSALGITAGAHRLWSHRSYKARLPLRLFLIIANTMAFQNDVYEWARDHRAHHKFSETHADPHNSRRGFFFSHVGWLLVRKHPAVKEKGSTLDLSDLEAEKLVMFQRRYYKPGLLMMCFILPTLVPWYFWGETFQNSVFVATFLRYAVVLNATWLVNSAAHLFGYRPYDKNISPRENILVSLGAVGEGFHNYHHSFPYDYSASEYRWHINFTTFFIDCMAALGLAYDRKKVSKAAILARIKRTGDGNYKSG
Method in brief: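 Human SCD1 liver microsomes incubated 120 min with 3.0 nM [3H]-ligand and test compound over a range of concentrations. Bound ligand collected on PEI-pretreated GF/B filters, washed five times, counted by scintillation. Controls: DMSO (100%) and 10 µM unlabeled reference ligand (0%). IC50 from a three-parameter logistic fit.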

HCT-116 = assay: Growth inhibition of human HCT116 cells after 72 hrs by CellTiter-Glo luminescence assay; format: functional; conditions: HCT-116, 72 h
Method in brief: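 HCT116 cells seeded at 9 × 10^2 cells/well and cultured 24 h. Compounds diluted in growth medium to final concentrations and added. Proliferation read by CellTiter-Glo luminescence after 72 h.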

[2] = Stability in human liver microsomes; format: ADME, microsome; conditions: read-out: Stability
[3] = Stability in mouse liver microsomes; format: ADME, microsome; conditions: read-out: Stability
[4] = AUC in po dosed mouse administered as cassette dose; format: ADME, organism-based; conditions: in vivo
Method in brief: (§1)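 Mouse cassette-dosing PK: 0.1 mg/kg iv and 1 mg/kg po. Total clearance given in […]. AUC (ng·h/mL) and MRT (h) taken after the oral dose.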

[5] = Fraction unbound in mouse plasma; format: ADME, cell-free
[6] = Total clearance in mouse at 0.1 mg/kg, iv or 1 mg/kg, po administered as cassette dose; format: ADME, organism-based; conditions: in vivo; method in brief: as §1
[7] = Mean residence time in po dosed mouse administered as cassette dose; format: ADME, organism-based; conditions: in vivo; method in brief: as §1
Mus musculus [8] = assay: Toxicity in athymic BALB/cA Jc1-nu/nu mouse at 1 mg/kg, po bid administered for 28 days; format: organism-based; conditions: in vivo, 672 h
Mus musculus [9] = assay: In-vivo inhibition of SCD1 in athymic nude mouse xenografted with human HCT116 cells assessed as decrease in desaturation index of phosphatidylcholine at 0.3 to 30 mg/kg, po bid measured after 16 hrs by LC/MS analysis; format: functional, organism-based
Method in brief: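 Nude mice bearing HCT116 xenografts of about 200 mm3, randomized. Oral dosing at 0.3, 3 and 30 mg/kg bid in 0.5% methylcellulose. Tumors collected 16 h after two doses and homogenized in isopropanol. Lipids analyzed by LC/Orbitrap MS. DI taken as the ratio PC C36:3/PC C36:0. Statistics by Williams' test.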

786-0 = assay: Antitumor activity against human 786-O cells xenografted in athymic BALB/cA Jc1-nu/nu mouse assessed as tumor growth inhibition at 1 mg/kg, po bid administered for 28 days measured twice per week; format: functional
Method in brief: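 Female BALB/c nu/nu mice, 7 weeks old, inoculated subcutaneously in the flank with 3.0 × 10^6 786-O cells (1:1 with Matrigel). Randomized at mean tumor volume of about 130 mm3, n = 8/group. Dosed orally at 1 mg/kg bid, or with 0.5% methylcellulose vehicle, for 28 days at 10 mL/kg. Calipers used twice weekly, volume = W²×L/2. T/C taken at Day 28; Student's t-test.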

[10] = Mean residence time in mouse at 1 mg/kg, po administered as cassette dose; format: ADME, organism-based; conditions: in vivo; method in brief: as §1
Stearoyl-CoA desaturase [11] = target: T1, Stearoyl-CoA desaturase; assay: Inhibition of SCD1 (unknown origin)
Mus musculus [12] = assay: AUC in mouse at 1 mg/kg, po administered as cassette dose; format: ADME, organism-based; conditions: in vivo; method in brief: as §1

| SMILES | IC50 (Stearoyl-CoA desaturase [1]) [nM] | GI50 (HCT-116) [nM] | microsomal CLint [2] [µL/min/mg] | microsomal CLint [3] [µL/min/mg] | also measured |
| --- | --- | --- | --- | --- | --- |
| N#CC1(c2ccccc2)CCN(c2ccc(-c3nc(CO)no3)nn2)CC1 | 190 | 530 | – | – | – |
| N#CC1(c2ccc(S(F)(F)(F)(F)F)cc2)CCN(c2ccc(-c3nc(CO)no3)nn2)CC1 | 9.5 | 8.4 | 7 | 24 | – |
| N#CC1(c2ccc([N+](=O)[O-])cc2)CCN(c2ccc(-c3nc(CO)no3)nn2)CC1 | 100 | 170 | 6 | 11 | – |
| OCc1noc(-c2ccc(N3CCC(c4ccc(C(F)(F)F)cc4)(C(F)(F)F)CC3)nn2)n1 | 2.3 | 1.3 | 20 | 19 | AUC [4]: 432 ng·h/mL; fraction unbound [5]: 0.05; clearance [6]: 15.4 mL/min/kg; MRT [7]: 3.2 h |
| CC(C)(C)c1ccc(C2(C#N)CCN(c3ccc(-c4nc(CO)no4)nn3)CC2)cc1 | 21 | 37 | – | 119 | – |
| N#CC1(c2ccc(OC(F)(F)F)cc2)CCN(c2ccc(-c3nc(CO)no3)nn2)CC1 | 11 | 32 | – | 35 | – |
| N#CC1(c2cccc(Cl)c2)CCN(c2ccc(-c3nc(CO)no3)nn2)CC1 | 15 | 200 | – | – | – |
| OCc1nnc(-c2ccc(N3CCC(c4ccc(C(F)(F)F)cc4)(C(F)(F)F)CC3)nn2)s1 | 2.5 | 1.1 | – | 1 | AUC [4]: 1190 ng·h/mL; fraction unbound [5]: 0.03; clearance [6]: 15.9 mL/min/kg; MRT [7]: 4.1 h |
| N#CC1(c2ccc(C(F)(F)F)cc2)CCN(c2ccc(-c3nc(CO)no3)nn2)CC1 | 27 | 39 | 2 | 33 | – |
| N#CC1(c2ccc(Cl)cc2)CCN(c2ccc(-c3nc(CO)no3)nn2)CC1 | 20 | 110 | – | 39 | – |
| N#CC1(c2ccccc2Cl)CCN(c2ccc(-c3nc(CO)no3)nn2)CC1 | 80 | 240 | – | – | – |
| OCc1noc(-c2ccc(N3CCC(O)(c4ccccc4)CC3)nn2)n1 | 130 | > 1000 | – | – | – |
| OCc1nnc(-c2ccc(N3CCC(c4ccc(C(F)(F)F)cc4)(C(F)(F)F)CC3)nn2)o1 | 4.7 | 2.7 | 14 | 33 | Activity (Mus musculus [8]): Non-Toxic; AUC [4]: 3760 ng·h/mL; fraction unbound [5]: 0.07; inhibition (Mus musculus [9]): Active; clearance [6]: 5.17 mL/min/kg; MRT [7]: 4.2 h; T/C (786-0): 32.8% |
| OCc1noc(-c2ccc(N3CCC4(COc5ccccc54)C3)nn2)n1 (stereo unspecified) | – | – | – | – | MRT [10]: 2.3 h; IC50 (Stearoyl-CoA desaturase [11]): 4.6 nM; AUC (Mus musculus [12]): 299 ng·h/mL |
| NC1(c2ccccc2)CCN(c2ccc(-c3nc(CO)no3)nn2)CC1 | 220 | 530 | – | – | – |
| OCc1noc(-c2ccc(N3CCC(c4ccccc4)(C(F)(F)F)CC3)nn2)n1 | 38 | 39 | – | – | – |
| COC1(c2ccccc2)CCN(c2ccc(-c3nc(CO)no3)nn2)CC1 | 110 | 410 | – | – | – |
| OCc1nsc(-c2ccc(N3CCC(c4ccc(C(F)(F)F)cc4)(C(F)(F)F)CC3)nn2)n1 | 1.2 | 1.3 | 10 | – | AUC [4]: 1820 ng·h/mL; fraction unbound [5]: 0.01; clearance [6]: 8.23 mL/min/kg; MRT [7]: 4.2 h |
